According to ChEMBL document CHEMBL1800039, “Structure-based design of short peptide ligands binding onto the E. coli processivity ring” (J Med Chem, 2011):
Where a SMILES comes first, the peptide text is derived from it. [ ]: non-standard residue; d: D form. Phe(3,4-Cl2) = N[C@@H](Cc1ccc(Cl)c(Cl)c1)C(=O)O; Phe(4-Br) = N[C@@H](Cc1ccc(Br)cc1)C(=O)O; Phe(4-Cl) = N[C@@H](Cc1ccc(Cl)cc1)C(=O)O; Phe(4-Me) = Cc1ccc(C[C@H](N)C(=O)O)cc1; hCha = N[C@@H](CCC1CCCCC1)C(=O)O; tBuAla = CC(C)(C)C[C@H](N)C(=O)O; Cha = N[C@@H](CC1CCCCC1)C(=O)O

Tests used:
[1] = Binding affinity to Escherichia coli DNA polymerase 3 subunit beta expressed in Escherichia coli BL21 by SPR analysis
In short: (§1)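 N-His-tagged E. coli β clamp (dnaN in pET15b, BL21, IPTG-induced at 28 C; Ni-NTA then MonoQ) was analysed by SPR on a chip carrying immobilized P1 peptide. For direct binding, β at 0.125–2 μM was injected at 50 μL/min, and background-subtracted data were fit to a 1:1 Langmuir model. For competition, β (0.25 μM) was premixed with peptide (1.5 nM–100 μM) and injected. IC50 came from % binding inhibition; Ki = (1 + KA[β])/IC50 and ΔG = RT ln Ki.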

[2] = Inhibition of Escherichia coli DNA polymerase 3 subunit beta-dependent elongation activity expressed in Escherichia coli BL21 after 2 hrs by competitive biochemical assay
In short: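 Assay run in 40 mM HEPES pH 7.5 with 80 mM K-glutamate, BSA, 16% glycerol, NP40 and 8 mM DTT. Primed 30/90-mer duplex (1 nM) was loaded at 37 C with SSB (90 nM), ATP (200 μM) and MgCl2 (7.5 mM), then γ complex (1 nM) and β dimer (5 nM). Mixtures took peptide or DMSO for 5 min at RT plus 2 h at 4 C.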

[3] = Binding affinity to Escherichia coli DNA polymerase 3 subunit beta expressed in Escherichia coli BL21 by ITC assay
In short: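 ITC at 25 C: peptide (400 μM) was injected in 2 μL steps into His-tagged β clamp (20 or 30 μM) in 10 mM Hepes pH 7.4, 0.15 M NaCl, 3 mM EDTA, 0.005% P20. Heats were corrected using peptide-into-buffer controls.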

Escherichia coli [4] = assay: Ratio of ull length DNA polymerase 4 IC50 to compound IC50 for Escherichia coli DNA polymerase 3 subunit beta by SPR analysis
Escherichia coli [5] = assay: Ratio of ull length DNA polymerase 4 Kd to compound Kd for Escherichia coli DNA polymerase 3 subunit beta by ITC assay
[6] = Binding affinity to Escherichia coli DNA polymerase 3 subunit beta expressed in Escherichia coli BL21 assessed as dissociation constant by SPR analysis; in short: as §1
[7] = Inhibition of Escherichia coli DNA polymerase 3

| IC50 [1] | IC50 [2] | Ratio IC50 (Escherichia coli [4]) | Ratio (Escherichia coli [5]) | Compound | Ka (inhibitor association constant, 1/M; higher = tighter) [1] | Kd [3] | Kd [6] | Ki [7] |
| --- | --- | --- | --- | --- | --- | --- | --- | --- |
| 0.096 µM | 0.25 µM | – | – | CC(=O)N[C@@H](CCC(N)=O)C(=O)N[C@@H](CC1CCCCC1)C(=O)N[C@@H](CC(=O)O)C(=O)N[C@@H](CC(C)C)C(=O)N[C@@H](Cc1ccc(Br)cc1)C(=O)O (Ac-Q[Cha]DL[Phe(4-Br)]-OH) | 13.49 ×10⁶ /M | 0.136 µM | – | – |
| – | 0.125 µM | 4 | 4 | CC(=O)N[C@@H](CCC(N)=O)C(=O)N[C@@H](CC1CCCCC1)C(=O)N[C@@H](CC(=O)O)C(=O)N[C@@H](CC(C)C)C(=O)N[C@@H](Cc1ccc(Cl)c(Cl)c1)C(=O)O (Ac-Q[Cha]DL[Phe(3,4-Cl2)]-OH) | – | 0.055 µM | – | – |
| 8.85 µM | – | – | – | H-RQLVLGL-OH | 0.15 ×10⁶ /M | 1.58 µM | 0.285 µM | – |
| – | – | – | – | CCOc1cc(/C=C2\SC(=S)N(CC(=O)O)C2=O)c(Br)c(Br)c1O | – | – | – | 10 µM |
| 0.74 µM | – | – | – | CC(=O)N[C@@H](CCC(N)=O)C(=O)N[C@@H](CCC(C)C)C(=O)N[C@@H](CC(=O)O)C(=O)N[C@@H](CC(C)C)C(=O)N[C@@H](Cc1ccccc1)C(=O)O | 1.84 ×10⁶ /M | – | – | – |
| 8.62 µM | 7 µM | – | – | H-RQLVLF-OH | 0.15 ×10⁶ /M | 2.32 µM | – | – |
| 1.12 µM | 4.5 µM | – | – | CC(=O)N[C@@H](CCC(N)=O)C(=O)N[C@@H](CC(C)C)C(=O)N[C@@H](CC(=O)O)C(=O)N[C@@H](CC(C)C)C(=O)N[C@@H](Cc1ccccc1)C(=O)O | 1.2 ×10⁶ /M | 0.613 µM | – | – |
| 82.8 µM | – | – | – | CC(=O)N[C@@H](CCC(N)=O)C(=O)N[C@@H](CCC1CCCCC1)C(=O)N[C@@H](CC(=O)O)C(=O)N[C@@H](CC(C)C)C(=O)N[C@@H](Cc1ccccc1)C(=O)O (Ac-Q[hCha]DLF-OH) | 0.0164 ×10⁶ /M | – | – | – |
| 0.17 µM | 2.8 µM | – | – | CC(=O)N[C@@H](CCC(N)=O)C(=O)N[C@@H](CC1CCCCC1)C(=O)N[C@@H](CC(=O)O)C(=O)N[C@@H](CC(C)C)C(=O)N[C@@H](Cc1ccccc1)C(=O)O (Ac-Q[Cha]DLF-OH) | 8.01 ×10⁶ /M | 0.222 µM | – | – |
| 21.5 µM | – | – | – | H-RQLVLL-OH | 0.0063 ×10⁶ /M | – | – | – |
| 0.16 µM | 0.3 µM | – | – | CC(=O)N[C@@H](CCC(N)=O)C(=O)N[C@@H](CC1CCCCC1)C(=O)N[C@@H](CC(=O)O)C(=O)N[C@@H](CC(C)C)C(=O)N[C@@H](Cc1ccc(Cl)cc1)C(=O)O (Ac-Q[Cha]DL[Phe(4-Cl)]-OH) | 13.7 ×10⁶ /M | 0.089 µM | – | – |
| 12.4 µM | – | – | – | CC(C)C[C@H](NC(=O)[C@H](CC(=O)O)NC(=O)[C@H](CC(C)C)NC(=O)[C@@H](N)CCC(N)=O)C(=O)N[C@@H](Cc1ccccc1)C(=O)O | 0.11 ×10⁶ /M | – | – | – |
| 0.26 µM | 2 µM | – | – | CC(=O)N[C@@H](CCC(N)=O)C(=O)N[C@@H](CC1CCCCC1)C(=O)N[C@@H](CC(=O)O)C(=O)N[C@@H](CC(C)C)C(=O)N[C@@H](Cc1ccc(C)cc1)C(=O)O (Ac-Q[Cha]DL[Phe(4-Me)]-OH) | 8.43 ×10⁶ /M | 0.362 µM | – | – |
| 0.99 µM | – | – | – | CC(=O)N[C@@H](CCC(N)=O)C(=O)N[C@@H](CC(C)(C)C)C(=O)N[C@@H](CC(=O)O)C(=O)N[C@@H](CC(C)C)C(=O)N[C@@H](Cc1ccccc1)C(=O)O (Ac-Q[tBuAla]DLF-OH) | 1.36 ×10⁶ /M | – | – | – |
| 256 µM | – | – | – | H-RQLVFL-OH | – | – | – | – |
